An excerpt weighted towards active compounds, which were near 27% of everything screened.
CYP2C19 inhib: blockers of cytochrome P450 2C19 activity – biochemical, luminescence, ADME assay, primary screen | P33261 | CYP2C19 Supersomes, luciferin-H EGE luminescence, 30 min | inhibition, % at 5 µM | 96,000 tested, 21% active;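 active = CYP2C19 inhibition above a set limit at 5 µM in the primary screen, cut at about 50% in these data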
CYP2C9 activ: human CYP2C9 activators, primary screen, biochemical, luminescence; Cytochrome P450 2C9 (Homo sapiens), P11712; recombinant CYP2C9, luciferin-H conversion; active compounds read high; factor 1 = untreated enzyme, 0 = blocked; activation factor at 5 µM; AID 1024, 2008; 96,000 tested, 1.4% active;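 active = activation factor of 2 or more for CYP2C9 at a 5 µM dose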
CYP2C9 inh: blockers of cytochrome P450 2C9 activity – biochemical, luminescence, ADME assay, primary screen. P11712. CYP2C9 Supersomes, luciferin-H conversion. inhibition, % at 5 µM. 96,000 tested, 20% active. AID 777, 2007;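 active = blocking of liver enzyme CYP2C9 beyond about 50% at 5 µM, limit read from the data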
Cav3 T inh: Cav3.2 calcium influx blockers – cell-based, Fluo-4 calcium fluorescence, FDSS, MLSMR library, primary screen | 100,000 tested, 4% active | Voltage-dependent T-type calcium channel subunit alpha-1H (Homo sapiens), O95180 | Cav3.2-expressing cells; active compounds read low | B-score at 10 µM;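 active = single-dose well whose peak fluorescence ratio is a statistical outlier from its plate by either plate-standardised score or position-corrected B-score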
Rev-RRE block: HIV-1 Rev-RRE binding inhibitors, primary screen, biochemical, FRET, protein-RNA interaction. P05866. Rev peptide-RRE RNA binding. inhibition, % at 8 µM. 97,000 tested, 0.79% active;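 active = inhibition above the screen-wide mean plus 3 SD, cut at about 35% in these data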
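Assay system: labelled RRE RNA duplex and labelled Rev peptide / Medium: HEPES pH 7.5 salt buffer with EDTA / Reagent: labelled Rev peptide / Schedule: 5 + 15 min at 25 °C / Signal: FRET, excitation 480 nm, emission 540 nm donor and 671 nm acceptor / Benchmarks: DMSO and neomycin B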
CYP2C19 activ: human CYP2C19 activators, primary screen, biochemical, luminescence. recombinant CYP2C19, luciferin-H EGE luminescence; active compounds read high; 0 = fully inhibited enzyme, 1 = untreated enzyme. activation factor at 5 µM. 96,000 tested, under 10 active;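 active = activation factor of at least 2 at 5 µM in the primary screen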
Numbers stand for hits; i = inactive; nt = no result given.

SMILES | CYP2C19 inhib | CYP2C9 activ | CYP2C9 inh | Cav3 T inh | Rev-RRE block | CYP2C19 activ
O=C(CSc1nnc(CNC(=O)c2c(F)cccc2Cl)o1)Nc1ccccc1 | i | i | i | i | i | i
CCO[C@@H]1OC(C(=O)NC2CC2)=C[C@H](c2ccc(C(F)(F)F)cc2)[C@H]1CCCO | nt | nt | nt | i | nt | nt
CCOC(=O)CSC1=C(C#N)C(=O)NC(c2ccc(OC)cc2)S1 (stereo unspecified) | i | i | 94 | i | i | i
O=C(Nc1ccc(N2CCOCC2)c(Cl)c1)c1ccc(Br)o1 | 57.8 | i | 50.8 | i | i | i
CCOC(=O)CN(C(=O)CSc1nnc(CNc2ccc(F)cc2)o1)c1ccccc1 | 59 | i | 78 | i | i | i
COc1ccc(Cn2c(=O)n(Cc3ccco3)c(=N)c3c4c(sc32)COC(C)(C)C4)cc1 | 61.1 | i | 91.2 | i | nt | i
CCOC(=O)C(C)Sc1ncc(OC)c(Sc2ccc(Cl)cc2)n1 (stereo unspecified) | i | i | 82.6 | i | i | i
Clc1ccc(SCc2cc(Cl)nc(-c3ccccc3)n2)cc1 | nt | nt | nt | i | i | nt
Cc1cccc(-n2ncc3c(NCCc4ccc(S(N)(=O)=O)cc4)ncnc32)c1 | 92.5 | i | 96.1 | nt | i | i
O=C(COC(=O)c1ccccc1NC(=O)c1ccccc1)c1ccc([N+](=O)[O-])cc1 | 63 | i | 70 | i | i | i
O=C(Nc1ccc(N2CCCCC2)c(Cl)c1)c1ncn[nH]1 | i | i | i | i | i | i
COc1ccc(S(=O)(=O)n2nc(OC(=O)c3cccs3)cc2N)cc1 | i | i | 73 | i | i | i
Cc1ccc(C(=O)Nc2ccc3cn[nH]c3c2)cc1S(=O)(=O)N1CCCCC1 | i | i | 91.9 | i | i | i
CCOC(=O)Cc1cn2c(=O)cc(CSCC(=O)Nc3ccc(C)c(C)c3)nc2s1 | i | i | 74 | i | nt | i
Cc1ccc(C(=O)O)cc1S(=O)(=O)N1CCCC1 | i | i | i | i | i | i
CCOC(=O)c1nnn(-c2nonc2N)c1COc1c(C=O)cccc1OC | i | i | 71.3 | i | i | i
c1ccc(-c2cccc(-c3ccccn3)n2)nc1 | i | i | i | i | i | i
CCc1nc2ccccc2c(C(=O)OCC(=O)Nc2ccc(S(=O)(=O)N3CCOCC3)cc2)c1C | i | i | 54.0 | i | nt | i
CC(C)CCOc1ccc(-c2c(=O)n(OCc3ccc([N+](=O)[O-])cc3)c3ccccc3[n+]2[O-])cc1 | i | i | i | i | i | i
CCOC(=O)C(NCc1ccccc1)(NC(=O)c1ccccc1)C(F)(F)F (stereo unspecified) | 52 | i | i | i | i | i
CCCOc1ccc(C(=O)NNC(=S)NC(=O)c2cc(-c3ccc(Cl)cc3)nc3ccccc23)cc1 | i | i | 50 | -6.7 | i | i
Clc1ccc(SCc2cc(-c3ccccc3)on2)cc1 | 90 | i | i | i | i | i
O=C(Cn1ncc2c1-c1ccccc1OC2)N1CCN(Cc2ccc3c(c2)OCO3)CC1 | i | i | 68.4 | i | i | i
COc1ccc(N2C(=O)N(Cc3cccc(F)c3)c3ccccc3S2(=O)=O)cc1 | nt | nt | nt | i | nt | nt
O=C(Nc1cccc(-c2cn3ccccc3n2)c1)c1cccc(Cl)c1 | i | i | 84 | i | i | i
SMILES | CYP2C19 inhib | CYP2C9 activ | CYP2C9 inh | Cav3 T inh | Rev-RRE block | CYP2C19 activ
O=C(CCC1CCCC1)Nc1ccon1 | i | i | i | i | i | i
CC[N+](CC)(CC)C/C(N)=N/O | i | i | i | i | i | i
Clc1ccc(Cc2nn3c(Cn4nnc5ccccc54)nnc3s2)cc1 | i | i | 73 | i | i | i
C=CCc1cc(/C=N/NC(=O)CSc2nnc(CCCc3ccc(OC)cc3)o2)cc(OC)c1O | 89 | i | 80 | i | i | i
CC(=O)NC(CCS(C)(=O)=O)C(=O)Nc1c(C)cccc1C (stereo unspecified) | i | i | i | i | nt | i
CC1Cc2ccccc2N1C(=O)CSc1ccccc1 (stereo unspecified) | 96 | i | i | i | i | i
C#CCOCCOCCOCCNc1nc(N2CCN(C(=O)Cn3cc(CCO)nn3)CC2)nc(N2CCN(C(=O)[C@H]([C@@H](C)O)n3cc(CCCCN)nn3)CC2)n1 | nt | nt | nt | i | nt | nt
O=C(Cn1cnc2ccccc2c1=O)c1ccccc1 | nt | nt | nt | i | i | nt
CCOc1ccccc1N1CC(C(=O)Nc2nccs2)CC1=O (stereo unspecified) | i | i | i | i | nt | i
Cn1c(N2CCN(C(=O)NC34CC5CC(CC(C5)C3)C4)CC2)nc2ccccc21 | nt | nt | nt | i | i | nt
COc1ccccc1C(=O)NCCCN1CCCC1=O | i | i | i | i | i | i
COC(=O)c1cc2ccsc2n1CC(=O)Nc1ccc(N(C)C)cc1 | 53 | i | i | i | i | i
COc1ccc(S(=O)(=O)n2nc(OC(=O)c3ccncc3)cc2N)cc1 | nt | nt | nt | i | nt | nt
CCN(CC)S(=O)(=O)c1cc(Br)ccc1OC | 98 | 2.5 | i | i | i | i
CCCn1c2ccccc2c2nnc(SC(CC)C(=O)Nc3cc(C)on3)nc21 (stereo unspecified) | nt | nt | nt | i | i | nt
COc1ccc(NC(=O)N(Cc2ccc(C)cc2)Cc2cccnc2)c(OC)c1 | 97 | i | 90 | i | i | i
CCOc1cc(S(=O)(=O)N2CCC(c3nc4ccccc4s3)CC2)c(OCC)cc1S(=O)(=O)N1CCCCC1 | i | i | i | i | i | i
C=CCC1(O)C(=O)Nc2ccccc21 (stereo unspecified) | i | i | i | i | i | i
CCCCN(CCCC)S(=O)(=O)c1ccc2[nH]c(=O)[nH]c2c1 | i | i | i | i | i | i
COC(=O)c1cc(NS(=O)(=O)c2ccc(OC)c(OC)c2)ccc1Cl | 100 | i | 80 | i | i | i
Cn1c(SCC(=O)N2CCCCC2)nc2cccnc21 | i | i | i | i | i | i
CC(C)Cc1cc(C(=O)N2CCN(C(c3ccccc3)c3ccccc3)CC2)no1 | i | i | 79 | i | i | i
CCOC(=O)c1oc2ccc(S(=O)(=O)n3nc(-c4ccc(C)cc4)cc3N)cc2c1C | i | i | 96 | i | i | i
Cc1ccc(NC(=O)CSc2nc3ccccc3c(=O)n2CCCC(=O)N2CCCC2)cc1 | 54.8 | i | i | i | i | i
CC[C@@]1(O)C(=O)OCc2c1cc1n(c2=O)Cc2cc3c(CN(C)C)c(O)ccc3nc2-1 | nt | nt | nt | -6.3 | nt | nt
CCCCOc1ccccc1NC(=O)c1ccc(=O)[nH]c1 | i | i | i | i | i | i
Cc1ccc(-n2c(SCc3cc(=O)n4ccsc4n3)nnc2-c2cccnc2)c(C)c1 | i | i | i | nt | i | i
COC(=O)[C@@](C)(O)C1(C(=O)SC(C)(C)C)CC1 | nt | nt | nt | i | nt | nt
COc1ccc(C2c3sc(=O)[nH]c3SC3C(=O)N(c4ccccc4)C(=O)C32)cc1 (stereo unspecified) | 62 | i | 81 | i | i | i

Assay outcomes as filed in PubChem.
